Measurements of several laboratories.
Protocols differ between the studies behind these lines.
Target: Aurora kinase A (AURKA, Homo sapiens, UniProt O14965)
Sequence (O14965 1-403, as in one of the studies): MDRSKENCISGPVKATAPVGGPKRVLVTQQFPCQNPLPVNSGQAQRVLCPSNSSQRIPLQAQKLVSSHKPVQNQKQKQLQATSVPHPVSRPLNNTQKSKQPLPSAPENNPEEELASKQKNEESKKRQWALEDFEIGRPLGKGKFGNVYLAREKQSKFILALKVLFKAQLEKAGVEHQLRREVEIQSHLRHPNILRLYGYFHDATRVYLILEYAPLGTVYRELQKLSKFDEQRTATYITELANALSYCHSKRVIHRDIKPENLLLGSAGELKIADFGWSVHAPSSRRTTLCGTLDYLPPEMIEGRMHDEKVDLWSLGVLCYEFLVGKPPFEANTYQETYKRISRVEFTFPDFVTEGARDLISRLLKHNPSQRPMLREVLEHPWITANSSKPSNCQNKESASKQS

SMILES	effect on	mode	technique	cells	tested at	quantity	result
CNC(=O)c1ccccc1Nc1cc(Nc2ccc(N3CCOCC3)cc2OC)ncc1C(F)(F)F	enzyme activity	inhibitor	–	–	1 µM	inhibition	> 50%
O=C1Nc2ccc(Cl)cc2C1=Cc1cc(Cl)c(O)c(Cl)c1	cell-free assay	–	–	–	0.5 µM	remaining signal	64.2%
COc1cc(/C=C/C(=O)CC(=O)/C=C/c2ccc(O)c(OC)c2)ccc1O	enzyme activity	inhibitor	–	–	1 µM	activity vs control	85%
CN1CC(Oc2cnc(C#N)cc2-c2ccn3nc(NC(=O)C4CC4)cc3c2)C1	enzyme activity	inhibitor	–	–	1 µM	inhibition	6%
C[C@@H]1CN(c2cc(-c3n[nH]c4ccc(OC5(C)CC5)cc34)ncn2)C[C@H](C)O1	cell-free assay	–	competition with immobilised ligand	–	0.1 µM	remaining binding	94%
CS(=O)(=O)Nc1cccc(-c2csc(NC(=O)CSc3nc4nccnc4c(=O)n3CCc3ccccc3)n2)c1	enzyme activity	inhibitor	–	–	10 µM	inhibition	0%
Cc1cnc(NC2CCOCC2)nc1-n1cnc(C(=O)NC(CN)c2cc(F)cc(Cl)c2)c1 (centres unmarked)	enzyme activity	inhibitor	radiometric	–	1 µM	remaining activity	48%
CNc1cc(Oc2cc(C(=O)Nc3cc(N4CCN(C)CC4)cc(C(F)(F)F)c3)ccc2C)ncn1	target engagement in cells	inhibitor	chemoproteomics	Huh-7	1 µM	inhibition	-45.4%
N#CC1(c2ccccn2)CCN(Cc2cc(C(=O)N3CCCC3)c(=O)n3ccccc23)CC1	cell-free assay	–	competition with immobilised ligand	–	1 µM	remaining binding	90%
COc1cc2ncnc(Nc3ccc(Oc4ccccc4)cc3C)c2cc1OC	enzyme activity	inhibitor	–	–	1 µM	inhibition	8%
CS(=O)(=O)N1CCCC(NC(=O)[C@H](CCC2CCCCC2)NC(=O)c2ccc(CNC(=O)c3cnc4ccccn34)cc2)C1 (some centres unmarked)	cell-free assay	–	competition with immobilised ligand	–	0.1 µM	remaining binding	100%
CC(C)(C)c1nc(-c2cccc(NS(=O)(=O)c3c(F)cccc3F)c2F)c(-c2ccnc(N)n2)s1	enzyme activity	inhibitor	radiometric	–	1 µM	remaining activity	102%
Cc1[nH]c(/C=C2\C(=O)Nc3ccc(F)cc32)c(C)c1C(=O)N[C@H]1CCN(C(=O)N(C)C)C1	enzyme activity	inhibitor	–	–	1 µM	remaining activity	35%
CNC(=O)c1cc(Oc2ccc(NC(=O)Nc3ccc(Cl)c(C(F)(F)F)c3)cc2)ccn1	enzyme activity	inhibitor	–	–	10 µM	inhibition	86%
O=C(N1CCS(=O)(=O)CC1)N1C[C@H](c2ccc(OC(F)(F)F)cc2)C[C@H](c2nc(C3CC3)no2)C1	cell-free assay	–	competition with immobilised ligand	–	1 µM	remaining binding	100%
CC/C(=N\NC(=O)NCc1cccc(O)c1)c1ccc(O)c(C)c1O	enzyme activity	inhibitor	–	–	0.1 µM	inhibition	5.9%

SMILES	effect on	mode	technique	cells	tested at	quantity	result
CNC(=O)Nc1ccc2c(c1)CC[C@@]21OC(=O)N(CC(=O)N(Cc2ccc(F)cc2)[C@@H](C)C(F)(F)F)C1=O	cell-free assay	–	competition with immobilised ligand	–	1 µM	remaining binding	80%
O=Nc1c(-c2c(O)[nH]c3ccccc23)[nH]c2ccccc12	cell-free assay	–	–	–	0.5 µM	remaining signal	21.3%
CC(C)(O)[C@H]1CC[C@H](Nc2ccc3ncc(-c4cccc(C(F)(F)F)c4)n3n2)CC1	enzyme activity	inhibitor	–	–	1 µM	remaining activity	96.1%
CS(=O)(=O)c1cc(C2(NC(=O)c3cncc4c3cnn4-c3ccc(F)cc3)CC2)ccn1	cell-free assay	–	competition with immobilised ligand	–	1 µM	remaining binding	89%
Oc1cccc(-c2nc(N3CCOCC3)c3oc4ncccc4c3n2)c1	enzyme activity	inhibitor	–	–	10 µM	remaining activity	92%
O=C(Nc1cnn(-c2csc(C(=O)NC3COC3)c2)c1)Nc1ccccc1Cl	enzyme activity	inhibitor	–	–	5 µM	remaining activity	105%
CCN(CC)c1ccc(C2=NNC(=O)CC2C)cc1[N+](=O)[O-] (centres unmarked)	enzyme activity	inhibitor	–	–	10 µM	remaining activity	93%
COc1cc2nccc(Oc3ccc(NC(=O)c4c5n(n(-c6ccc(F)cc6)c4=O)CCCC5)cc3)c2cc1OC	enzyme activity	inhibitor	–	–	0.1 µM	inhibition	-3%
CSc1nc(C)c(-c2ccnc(Nc3ccc(N4CCOCC4)cc3)c2)[nH]1	enzyme activity	inhibitor	–	–	10 µM	inhibition	40.6%
COc1cc(Nc2cnc(C#N)c(O[C@H](C)CN(C)C)n2)ncc1-c1cnn(C)c1	enzyme activity	inhibitor	radiometric	–	10 µM	remaining activity	48%
CN(c1ccnc(CNc2nc(Nc3ccc4c(c3)CC(=O)N4)ncc2C(F)(F)F)n1)S(C)(=O)=O	cell-free assay	–	competition with immobilised ligand	–	1 µM	remaining binding	14%
O=C1NC(=O)c2cc(Nc3ccc(F)cc3)c(Nc3ccc(F)cc3)cc21	cell-free assay	–	–	–	0.5 µM	remaining signal	92.7%
Cc1ccc(Nc2nccc(N(C)c3ccc4c(C)n(C)nc4c3)n2)cc1S(N)(=O)=O	enzyme activity	inhibitor	–	–	10 µM	inhibition	99%
CCN(CC)CCNC(=O)c1c(C)[nH]c(/C=C2\C(=O)Nc3ccc(F)cc32)c1C	enzyme activity	inhibitor	–	–	0.1 µM	remaining activity	83%
Cc1c[nH]c2nccc(Oc3c(F)cc(Nc4cc(Cl)nc(N)n4)cc3F)c12	cell-free assay	–	competition with immobilised ligand	–	0.1 µM	remaining binding	94%
CCN(CC)CCNC(=O)c1c(C)[nH]c(/C=C2\C(=O)Nc3ccc(F)cc32)c1C	enzyme activity	inhibitor	–	–	10 µM	inhibition	84%
